Laboratory results published in ChEMBL document CHEMBL1129060, “N6,C8-distributed adenosine derivatives as partial agonists for adenosine A1 receptors” (J Med Chem, 1996).
Values joined by “and” are separate entries in the source; they are usually repeats but may differ in a detail not shown here. Identical values can stand only once.

Experiments:
[1] = target: Adenosine A2 receptor (Rattus norvegicus, UniProt P29276+P30543); test: Displacement of [3H]-CGS- 21680 from Adenosine A2 receptor of rat striatal membranes; assay type: cell membranes, Membrane
[2] = target: T1, Adenosine receptor A1 (Rattus norvegicus, UniProt P25099); test: Displacement of [3H]DPCPX (without GTP) from Adenosine A1 receptor of rat cortical membrane
T1 sequence (P25099 whole entry): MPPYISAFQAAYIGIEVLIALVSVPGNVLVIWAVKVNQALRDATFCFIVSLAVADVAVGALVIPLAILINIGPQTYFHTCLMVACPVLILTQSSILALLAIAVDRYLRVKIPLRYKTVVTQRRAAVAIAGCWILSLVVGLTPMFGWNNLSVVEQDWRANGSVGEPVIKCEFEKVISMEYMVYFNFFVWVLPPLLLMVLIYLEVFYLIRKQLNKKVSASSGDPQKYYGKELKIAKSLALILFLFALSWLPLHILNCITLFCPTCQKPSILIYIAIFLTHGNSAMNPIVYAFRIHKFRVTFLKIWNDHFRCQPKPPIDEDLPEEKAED
How it was run: (§1)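 Rat cerebral cortex membranes, antagonist radioligand [3H]DPCPX, displacement run both with and without 1 mM GTP. Apparent Ki derived under each condition; their ratio gives the GTP shift. Two to three independent experiments, each in duplicate.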

[3] = target: T2, Adenosine receptor A1 (Rattus norvegicus) (UniProt P25099); test: Relative affinities for rat Adenosine A1 receptor in the presence and absence of GTP
T2 sequence (whole entry): T1 sequence (P25099 whole entry)
How it was run: (§2)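 Rat cortical membranes. [3H]DPCPX displacement run with and without 1 mM GTP. The GTP shift is the ratio of apparent Ki with GTP to Ki without GTP. Data from two to three independent experiments, each in duplicate.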

[4] = target: T1, Adenosine receptor A1; test: Displacement of [3H]DPCPX (with GTP) from Adenosine A1 receptor of rat cortical membrane; how it was run: as §1
[5] = tested on: Rattus norvegicus; test: Maximum reduction heart rate of rat at a dose of 4.8 mg/kg; assay type: functional
How it was run: (§3)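 Conscious, free-ranging, normotensive male SPF Wistar rats (200-250 g). Intravenous infusion in 20% (v/v) DMSO/water; vehicle-only controls. Arterial catheter; 30 min accommodation. Heart rate and arterial blood pressure recorded continuously from 15 min before dosing (baseline) through 5.5 h. Dosing done between 10:00 and 11:00 a.m. Values given as means ± SE.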

[6] = tested on: Rattus norvegicus; test: Mean arterial pressure was recorded in conscious, normo tensive and unrestrained rats that received an intravenous infusion of drugs at a dose of 4.8 mg/kg; assay type: functional, Artery; how it was run: as §3
[7] = target: T1, Adenosine receptor A1; test: Binding affinity for adenosine A1 receptor from rat cortical membrane using [3H]DPCPX without GTP; how it was run: as §2
[8] = tested on: Rattus norvegicus; test: Effect on heart rate was measured after intravenous administration (4.8 mg/kg) in rat; assay type: functional; how it was run: as §3
[9] = tested on: Rattus norvegicus; test: Mean arterial pressure was recorded in conscious, normo tensive and unrestrained rats that received an intravenous infusion of drugs at a dose of 8 mg/kg; assay type: functional, Artery
How it was run: (§4)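 Adult male SPF Wistar rats (200-250 g), conscious, free-ranging, arterial catheter. 30 min accommodation, then 15 min baseline recording before i.v. infusion in 20% (v/v) DMSO/water. Arterial pressure and heart rate monitored continuously for 5.5 h. Vehicle-only controls; dosing 10:00-11:00 a.m. Maximum reduction from pre-administration level reported as mean ± SE.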

[10] = tested on: Rattus norvegicus; test: Maximum reduction heart rate of rat at a dose of 8.0 mg/kg; assay type: functional; how it was run: as §4
[11] = tested on: Rattus norvegicus; test: Effect on heart rate was measured after intravenous administration (8 mg/kg) in rat; assay type: functional; how it was run: as §4
[12] = tested on: Rattus norvegicus; test: Mean arterial pressure was recorded of conscious, normo tensive and unrestrained rats that received an intravenous infusion of drugs at a dose of 0.20 mg/kg; assay type: functional, Artery; conditions: dose 0.2 mg/kg; how it was run: as §4
[13] = tested on: Rattus norvegicus; test: Maximum reduction heart rate of ratat a dose of 0.20 mg/kg; assay type: functional; conditions: dose 0.2 mg/kg; how it was run: as §4
[14] = tested on: Rattus norvegicus; test: Maximum reduction heart rate of rat at a dose of 0.20 mg/kg; assay type: functional; conditions: dose 0.2 mg/kg; how it was run: as §4

| Ki [1] | Ki ([2]; read-out: Ki) | GTP shift [3] | Ki [4] | Structure (SMILES) | also measured |
| --- | --- | --- | --- | --- | --- |
| 35300 nM | 760 nM | 1.1 | 860 nM | CCCCNc1ncnc2c1nc(NC1CCCC1)n2[C@@H]1O[C@H](CO)[C@@H](O)[C@H]1O |  |
| 101000 nM | 5610 nM | 2.8 | 15700 nM | CNc1ncnc2c1nc(NC1CCCC1)n2[C@@H]1O[C@H](CO)[C@@H](O)[C@H]1O |  |
| 3970 nM | 6560 nM | 3.6 | 23800 nM | CCNc1nc2c(N)ncnc2n1C1O[C@H](CO)[C@@H](O)[C@H]1O (some centres not stated) |  |
| 30200 nM | 310 nM | 4.1 | 1260 nM | CCNc1ncnc2c1nc(NC1CCCC1)n2[C@@H]1O[C@H](CO)[C@@H](O)[C@H]1O |  |
| 20800 nM |  | 3.8 | 980 nM | CNc1nc2c(NC3CCCC3)ncnc2n1[C@@H]1O[C@H](CO)[C@@H](O)[C@H]1O | Reduction [5]: 34% and 50%; MAP [6]: 105 mmHg; Ki [7]: 260 nM; Heart rate [8]: 334 beats min-1 |
| 7670 nM | 350 nM | 3 | 1050 nM | CCCNc1nc2c(NC3CCCC3)ncnc2n1[C@@H]1O[C@H](CO)[C@@H](O)[C@H]1O | Reduction [5]: 20% and 15%; MAP [6]: 90 mmHg; Heart rate [8]: 344 beats min-1 |
| 1850 nM | 2420 nM | 7.7 | 18600 nM | CNc1nc2c(N)ncnc2n1[C@@H]1O[C@H](CO)[C@@H](O)[C@H]1O |  |
| 11500 nM |  | 4 | 45500 nM | CCCCNc1nc2c(N)ncnc2n1[C@@H]1O[C@H](CO)[C@@H](O)[C@H]1O |  |
| 12400 nM | 500 nM | 2.3 | 1130 nM | CCCCNc1nc2c(NC3CCCC3)ncnc2n1C1O[C@H](CO)[C@@H](O)[C@H]1O (some centres not stated) | MAP [9]: 94 mmHg; Reduction [10]: 8% and 11%; Heart rate [11]: 348 beats min-1 |
| 59400 nM | 1590 nM | 1.1 | 1760 nM | CCCNc1ncnc2c1nc(NC1CCCC1)n2C1O[C@H](CO)[C@@H](O)[C@H]1O (some centres not stated) |  |
| 45500 nM | 1090 nM | 1.2 | 1280 nM | OC[C@H]1O[C@@H](n2c(NC3CCCC3)nc3c(NC4CCCC4)ncnc32)[C@H](O)[C@@H]1O | MAP [9]: 94 mmHg; Reduction [10]: 2% and 3%; Heart rate [11]: 329 beats min-1 |
| 10100 nM | 470 nM | 2.8 | 1330 nM | CCNc1nc2c(NC3CCCC3)ncnc2n1[C@@H]1O[C@H](CO)[C@@H](O)[C@H]1O | Reduction [5]: 25% and 24%; MAP [6]: 100 mmHg; Heart rate [8]: 350 beats min-1 |
| 4960 nM | 5960 nM | 5.8 | 34700 nM | CCCNc1nc2c(N)ncnc2n1C1O[C@H](CO)[C@@H](O)[C@H]1O (some centres not stated) |  |
| 580 nM |  |  |  | OC[C@H]1O[C@@H](n2cnc3c(NC4CCCC4)ncnc32)[C@H](O)[C@@H]1O [N6-CYCLOPENTYLADENOSINE] | MAP [12]: 109 mmHg; Reduction [13]: 54%; Heart rate [8]: 345 beats min-1; Reduction [14]: 54% |
|  |  |  |  | Nc1ncnc2c1nc(NC1CCCC1)n2C1O[C@H](CO)[C@@H](O)[C@H]1O (some centres not stated) | Ki [2]: Not Active |
